Values after ≈ are worked out from the molar mass of the structure shown. Active and inactive are the calls of the source. The calls are words filed in the database; no cut-off is given here.
What was measured:
Format in all cases: functional, cell-based
HepG2 = assay: Antitumor activity against human HepG2 cells after 48 hrs by SRB assay; settings: HepG2, 48 h
Summary of the method: (§1)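 Cells seeded at 10⁴/well and left overnight to attach, then exposed to compound for 48 h at 37 °C, 5% CO₂, in triplicate wells per dose. Cells were fixed and stained with sulforhodamine B in acetic acid, washed four times with 1% acetic acid, and bound dye was extracted with tris–EDTA. Absorbance was read on an ELISA reader. IC50 (50% growth inhibition) was taken from the survival curve.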

MCF7 [1] = assay: Antitumor activity against human MCF7 cells after 48 hrs by SRB assay; settings: MCF7, 48 h; summary of the method: as §1
HCT-116 [2] = assay: Antitumor activity against human HCT116 cells after 48 hrs by SRB assay; settings: HCT-116, 48 h; summary of the method: as §1
HeLa [3] = assay: Antitumor activity against human HeLa cells after 48 hrs by SRB assay; summary of the method: as §1
MCF7 [4] = assay: Antitumor activity against human MCF7 cells assessed as decrease in survival fraction at 1 ug/ml by SRB assay
Summary of the method: (§2)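 Monolayers seeded at 10⁴ cells/well were allowed to attach overnight, then treated with compound for 48 h at 37 °C, 5% CO₂, with triplicate wells per dose. Cells were fixed and stained with sulforhodamine B, washed with 1% acetic acid, and dye was solubilised in tris–EDTA before absorbance reading. Surviving fraction was plotted against compound concentration for each cell line.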

MCF7 [5] = assay: Antitumor activity against human MCF7 cells assessed as decrease in survival fraction at > 1 ug/ml by SRB assay; summary of the method: as §2
MCF7 [6] = assay: Antitumor activity against human MCF7 cells assessed as decrease in survival fraction at > 2.5 ug/ml by SRB assay; summary of the method: as §2
HCT-116 [7] = assay: Antitumor activity against human HCT116 cells assessed as decrease in survival fraction at 1 ug/ml by SRB assay; summary of the method: as §2
HeLa [8] = assay: Antitumor activity against human HeLa cells assessed as decrease in survival fraction at 1 ug/ml by SRB assay; summary of the method: as §2

Compound	IC50 (HepG2) [µg/mL]	IC50 (MCF7 [1]) [µg/mL]	IC50 (HCT-116 [2]) [µg/mL]	IC50 (HeLa [3]) [µg/mL]	Activity (MCF7 [4])	Activity (MCF7 [5])	Activity (MCF7 [6])	Activity (HCT-116 [7])	Activity (HeLa [8])
O=C(Nc1ccc(Cl)cc1)c1c(Nc2ccccc2)nn2ccc(-c3ccc4ccccc4c3)nc12	1.88 (≈ 3.84 µM)	0.74 (≈ 1.51 µM)	0.54 (≈ 1.1 µM)	0.4 (≈ 0.816 µM)	Active	Active	Active	Active	Active
N#Cc1ccc(-c2ccc3ccccc3c2)[nH]c1=S	1.01 (≈ 3.85 µM)	0.34 (≈ 1.3 µM)	0.49 (≈ 1.87 µM)	0.6 (≈ 2.29 µM)	Active	Active	Active	–	–
